Results on 16 compounds are retold here after ChEMBL document CHEMBL3813634, “Antileishmanial and Cytotoxic Activity of Some Highly Oxidized Abietane Diterpenoids from the Bald Cypress, Taxodium distichum” (J Nat Prod, 2016).

pIC50: −log10 of the molar value.

One data set concerns Leishmania amazonensis. Kind of data set: Antileishmanial activity against transgenic Leishmania amazonensis amastigotes infected in CD-1 mouse peritoneal macrophages assessed as beta-lactamase activity after 72 hrs by nitrocefin dye-based spectrophotometric analysis. Type of data set: functional, organism-based. Put shortly:
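Beta-lactamase-expressing promastigotes grown in RPMI 1640 GlutaMAX with HEPES, adenosine, folate, RPMI vitamins, 10% heat-inactivated FBS (pH 6.9); added 5:1 to CD-1 mouse peritoneal macrophages (1 × 10⁵ cells/well) for 24 h at 34 °C, washed twice with HBSS, then exposed to test concentrations for 72 h at 34 °C.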

The test system of a further data set is Leishmania donovani. Briefly: Antileishmanial activity against Leishmania donovani LV82 promastigotes expressing red fluorescent protein after 72 hrs by flow cytometric analysis. Conditions: LV82, 72 h. It is filed as functional, organism-based. On the technique in general: A flow cytometer gives signals particle by particle.
The nature of data set [1]: Selectivity index, ratio of IC50 for human HT-29 cells to IC50 for Leishmania amazonensis amastigotes. Type of data set: toxicity, cell-based. The note with it: HT-29 cells versus Leishmania amazonensis amastigotes, read-out: Ratio IC50. In a few lines: (§1)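 Selectivity index calculated as HT-29 cytotoxicity IC50 divided by antileishmanial IC50.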
For the next data set, the system named is HT-29. Briefly: Cytotoxicity against human HT-29 cells after 72 hrs by SRB assay. It is filed as cell-based. The note with it: HT-29, 72 h. Put shortly: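 HT-29 cells, 9500 per well, exposed to a range of concentrations in triplicate for 72 h; 10% DMSO in water as carrier/negative control, paclitaxel positive control.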
Data set [2] can be described thus: Selectivity index, ratio of IC50 for human HT-29 cells to IC50 for Leishmania donovani LV82 promastigotes expressing red fluorescent protein. It is filed as toxicity, cell-based. The note with it: read-out: Ratio IC50. Put shortly: as §1

`CC(C)c1cc(C=O)c([C@@]2(C)CCCC(C)(C)[C@@H]2C=O)cc1O`: the IC50 in the data set on Leishmania amazonensis and in the data set on Leishmania donovani was over 10 µg/mL each time.

Turning to `CC(C)C1=C(O)C(=O)C2=C(C1=O)[C@@H](O)C[C@H]1C(C)(C)CCC[C@]21C`, the 50% inhibitory concentration (IC50) in the data set on Leishmania amazonensis and in the data set with Leishmania donovani was over 10 µg/mL each time.

As to `CC(C)c1cc2c(c(O)c1O)[C@@]1(C)CCCC(C)(C)C1=C(O)C2=O` [14-DEOXYCOLEON U], the results for the selectivity ratio in data set [1] and in data set [2] were 1 and under 0.27, respectively. The values for the pIC50 in the data set with Leishmania amazonensis, in the data set with HT-29 and in the data set with Leishmania donovani were 4.89, 4.88 and under 4.22, respectively.

Take `CC(C)c1cc2c(cc1O)[C@@]1(C)CCCC(C)(C)[C@@H]1CC2=O` [SUGIOL]: the IC50 in the data set with Leishmania amazonensis and in the data set with Leishmania donovani was over 10 µg/mL in each case.

As for `CC(C)C1=C(O)C(=O)C2=C(C1=O)[C@H](O)C[C@H]1C(C)(C)CCC[C@]21C` [HORMINONE], the IC50 with Leishmania amazonensis and in the data set with Leishmania donovani was over 10 µg/mL throughout.

For the compound `CC(C)c1cc2c(cc1O)[C@@]1(C)CCCC(C)(C)C1=C(O)C2=O`, the half-inhibitory concentration (IC50) in the data set on Leishmania amazonensis and with Leishmania donovani was over 10 µg/mL throughout.

For the compound `CC(C)C1=C(O)C(=O)C2=C(CC[C@H]3C(C)(C)CCC[C@]23C)C1=O` [ROYLEANONE], the IC50 with Leishmania amazonensis and with Leishmania donovani was over 10 µg/mL each time.

Take `COCC(=O)[C@H]1C(C)(C)CCC[C@]1(C)C1=C(O)C(=O)C(C(C)C)=CC1=O`: the selectivity ratio in data set [1] is 3.2; in data set [2], 0.6. The negative logarithm of the IC50 (pIC50) in the data set on Leishmania amazonensis is 5.85; with HT-29, 5.36; in the data set on Leishmania donovani it was 5.16.

As for `CC(C)c1cc2c(cc1O)[C@@]1(C)CCCC(C)(C)[C@@H]1[C@@H](O)C2=O`, the selectivity ratio was 2.1 in data set [1] and 1.5 in data set [2]. Also, the pIC50 in the data set on Leishmania amazonensis is 4.77; with HT-29 it was 4.44; in the data set with Leishmania donovani, 4.61.

As to `C[C@@H]1[C@H](O)[C@@H](C)/C=C/C=C/C=C/C=C/C=C/C=C/C=C/[C@H](O[C@@H]2O[C@H](C)[C@@H](O)[C@H](N)[C@@H]2O)C[C@@H]2O[C@](O)(C[C@@H](O)C[C@@H](O)[C@H](O)CC[C@@H](O)C[C@@H](O)CC(=O)O[C@H]1C)C[C@H](O)[C@H]2C(=O)O` [AMPHOTERICIN B], the pIC50 with Leishmania amazonensis is 7.07.

On to `Cc1ccc2c3c1CCCC(C)(C)[C@@]3(O)C(=O)C(C(C)C)=C2`, for which the IC50 with Leishmania amazonensis and with Leishmania donovani was over 10 µg/mL each time.

As for `Cc1ccc2c3c1CCCC(C)(C)C3C(=O)C(C(C)C)=C2` (racemic), the IC50 in the data set on Leishmania amazonensis and in the data set with Leishmania donovani was over 10 µg/mL throughout.

As for `CC(C)c1cc2c(cc1O)[C@@]1(C)CCCC(C)(C)[C@@H]1CC2` [FERRUGINOL], the selectivity ratio in data set [1] came out at 2.5; in data set [2], 0.9. For the same compound, the pIC50 in the data set with Leishmania amazonensis was 4.81; in the data set on HT-29 it was 4.40; in the data set with Leishmania donovani, 4.34.

For `CO[C@@H]1C[C@H]2C(C)(C)CCC[C@]2(C)C2=C1C(=O)C(C(C)C)=C(O)C2=O`, the 50% inhibitory concentration (IC50) with Leishmania amazonensis and in the data set with Leishmania donovani was over 10 µg/mL in each case.

Take `CC(C)C1=CC2=CC(=O)[C@H]3C(C)(C)CCC[C@]3(C)C2=C(O)C1=O` [TAXODIONE]: the selectivity ratio came to 0.2 in data set [1] and 1.6 in data set [2]. The pIC50 in the data set with Leishmania amazonensis is 4.84; with HT-29 it was 5.60; in the data set with Leishmania donovani, 5.80.

Turning to `Cc1ccc2cc(C(C)C)c(O)c3c2c1CCCC(C)(C)O3`, the IC50 with Leishmania amazonensis and in the data set on Leishmania donovani was over 10 µg/mL each time.

As usually defined, the IC50 is the concentration needed to halve the response being measured. The term pIC50 denotes −log10 of the IC50, conventionally taken in molar units.
